Reference: ChEMBL document CHEMBL1145867, “Muraymycins, novel peptidoglycan biosynthesis inhibitors: synthesis and SAR of their analogues” (2003)
Values after ≈ are worked out from the molar mass of the structure shown. Active and inactive are the calls of the source. The rule behind the calls is not given here.

Assays:
Staphylococcus sp. [1] = assay: In vitro antimicrobial activity against CNS GC 4538 at 32 ug/ml soluble peptidoglycan; format: functional
Enterococcus faecalis [2] = assay: In vitro antimicrobial activity against Enterococcus faecalis GC 2242 at 32 ug/ml soluble peptidoglycan; format: functional
Bacteria [3] = assay: In vitro antimicrobial activity against gram-negative organisms (10)
[4] = The inhibitory activity of compound against MraY or MurG at 6.25 ug/mL; No inhibition
[5] = The inhibitory activity of compound against MraY or MurG at 100 ug/mL; Inhibit
Candida albicans [6] = assay: In vitro antimicrobial activity against Candida albicans […] at 32 ug/ml soluble peptidoglycan; format: functional
Staphylococcus aureus [7] = assay: In vitro antimicrobial activity against Staphylococcus aureus GC 1131 at 32 ug/ml soluble peptidoglycan; format: functional
Enterococcus faecalis [8] = assay: In vitro antimicrobial activity against Enterococcus faecalis GC 4555 at 32 ug/ml soluble peptidoglycan; format: functional
Enterococcus faecalis [9] = assay: In vitro antimicrobial activity against Enterococcus faecalis GC 842 at 32 ug/ml soluble peptidoglycan; format: functional
Staphylococcus sp. [10] = assay: In vitro antimicrobial activity against CNS GC 4547 at 32 ug/ml soluble peptidoglycan; format: functional
Staphylococcus aureus [11] = assay: In vitro antimicrobial activity against Staphylococcus aureus GC 2216 at 32 ug/ml soluble peptidoglycan; format: functional
[12] = The inhibitory activity of compound against MraY or MurG at 25 ug/mL; No inhibition
[13] = The inhibitory activity of compound against MraY or MurG at 12.5 ug/mL; No inhibition
[14] = The inhibitory activity of compound against MraY or MurG at 50 ug/mL; No inhibition
Staphylococcus sp. [15] = assay: In vitro antimicrobial activity against Coagulase-negative staphylococcus GC 4538 at 32 ug/ml soluble peptidoglycan; format: functional
Staphylococcus aureus [16] = assay: In vitro antimicrobial activity against Staphylococcus aureus GC 4536 at 32 ug/ml soluble peptidoglycan; format: functional
Morganella morganii = assay: In vitro antimicrobial activity against Morganella morganii GC 4531; format: functional
Outline: (§1)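 Broth microdilution per NCCLS guidance. Serial dilutions of each agent in microtiter plates are inoculated with each organism to 10⁵ CFU/mL and incubated 18–22 h at 35 C in ambient air. MIC is the lowest concentration giving complete growth inhibition, judged by the unaided eye.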

Enterococcus faecalis [17] = assay: In vitro antimicrobial activity against Enterococcus faecalis GC 2242; format: functional; outline: as §1
Enterobacter cloacae = assay: In vitro antimicrobial activity against Enterobacter cloacae GC 3783; format: functional; outline: as §1
Candida albicans [18] = assay: In vitro antimicrobial activity against Candida albicans GC 3066; format: functional; outline: as §1
Pseudomonas aeruginosa [19] = assay: In vitro antimicrobial activity against Pseudomonas aeruginosa GC 2214; format: functional; outline: as §1
Staphylococcus aureus [20] = assay: In vitro antimicrobial activity against Staphylococcu aureus GC 2216; format: functional; outline: as §1
Escherichia coli [21] = assay: In vitro antimicrobial activity against Escherichia coli GC 3226; format: functional; outline: as §1
[22] = The inhibitory activity of compound against MraY or MurG at 100 ug/mL;Inhibit
[23] = The inhibitory activity of compound against MraY or MurG at 50 ug/mL; Inhibit
Staphylococcus aureus [24] = assay: In vitro antimicrobial activity against Staphylococcu aureus GC 4536; format: functional; outline: as §1
Enterococcus faecalis [25] = assay: In vitro antimicrobial activity against Enterococcus faecalis GC 842; format: functional; outline: as §1
Staphylococcus sp. [26] = assay: In vitro antimicrobial activity against CNS GC 4538; format: functional; outline: as §1
Escherichia coli [27] = assay: In vitro antimicrobial activity against Escherichia coli GC 4560; format: functional; outline: as §1
[28] = The inhibitory activity of compound against MraY or MurG at 12.5 ug/mL; No Inhibition
[29] = The inhibitory activity of compound against MraY or MurG at 6.25 ug/mL; No Inhibition
[30] = The inhibitory activity of compound against MraY or MurG at 25 ug/mL; No Inhibition
Staphylococcus sp. [31] = assay: In vitro antimicrobial activity against CNS GC 4547; format: functional; outline: as §1
Escherichia coli [32] = assay: In vitro antimicrobial activity against Escherichia coli GC 2214; format: functional; outline: as §1
Staphylococcus sp. [33] = assay: In vitro antimicrobial activity against Staphylococci; format: functional, staphyl ococcus species; outline: as §1
Enterococcus faecalis [34] = assay: In vitro antimicrobial activity against Enterococcus faecalis GC 4555; format: functional; outline: as §1
Serratia marcescens [35] = assay: In vitro antimicrobial activity against Serratia marcescens GC 4077; format: functional; outline: as §1
Bacteria [36] = assay: In vitro antimicrobial activity against gram-negative organisms (10); format: functional; outline: as §1
Pseudomonas aeruginosa [37] = assay: In vitro antimicrobial activity against Pseudomonas aeruginosa GC 4532; format: functional; outline: as §1
Enterococcus sp. = assay: In vitro antimicrobial activity against Enterococci; format: functional; outline: as §1
Escherichia coli [38] = assay: In vitro antimicrobial activity against Escherichia coli GC 4559; format: functional; outline: as §1
Klebsiella pneumoniae = assay: In vitro antimicrobial activity against Klebsiella pneumoniae GC 4534; format: functional; outline: as §1
Staphylococcus aureus [39] = assay: In vitro antimicrobial activity against Staphylococcu aureus GC 1131; format: functional
Outline: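 Broth dilution per NCCLS recommendations. Serial dilutions in microtiter plates inoculated to 10⁵ CFU/mL, then incubated 18–22 h at 35 C in ambient air. MIC taken as the lowest concentration giving complete growth inhibition by unaided eye.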

Serratia marcescens [40] = assay: In vitro antimicrobial activity against In vitro antimicrobial activity against Serratia marcescens GC 4077
[41] = The inhibitory activity of compound against MraY or MurG at 25 ug/mL; Inhibit
[42] = The inhibitory activity of compound against MraY or MurG at 12.5 ug/mL; Inhibit
[43] = Staphylococcus sp., read-out: MIC

Inhibitory activity [5]	SMILES	MIC (Enterococcus faecalis [17]) [µg/mL]	MIC (Enterobacter cloacae) [µg/mL]	MIC (Candida albicans [18]) [µg/mL]	MIC (Pseudomonas aeruginosa [19]) [µg/mL]	MIC (Staphylococcus aureus [20]) [µg/mL]	MIC (Escherichia coli [21]) [µg/mL]	Inhibitory activity [23]	MIC (Staphylococcus aureus [24]) [µg/mL]	MIC (Enterococcus faecalis [25]) [µg/mL]	MIC (Staphylococcus sp. [26]) [µg/mL]	MIC (Staphylococcus sp. [26]; [43]) [µg/mL]	MIC (Escherichia coli [27]) [µg/mL]	Inhibitory activity [29]	MIC (Staphylococcus sp. [31]) [µg/mL]	MIC (Escherichia coli [32]) [µg/mL]	MIC (Staphylococcus sp. [33]) [µg/mL]	MIC (Enterococcus faecalis [34]) [µg/mL]	MIC (Serratia marcescens [35]) [µg/mL]	MIC (Bacteria [36]) [µg/mL]	further results
Inhibit	COc1ccc(Cn2c(=O)ccn([C@@H]3OC([C@H](O)[C@H](NCCCNC(=O)[C@H](N)C(C)O)C(=O)OC(C)(C)C)[C@@H](O[Si](C)(C)C(C)(C)C)[C@H]3O[Si](C)(C)C(C)(C)C)c2=O)cc1 (stereo partly specified)																				MIC (Staphylococcus sp. [1]): 4 µg/mL (≈ 4.54 µM); MIC (Enterococcus faecalis [2]): 8 µg/mL (≈ 9.09 µM); MIC (Bacteria [3]): > 128 µg/mL; Inhibitory activity [4]: inactive; MIC (Candida albicans [6]): > 128 µg/mL; MIC (Staphylococcus aureus [7]): 8 µg/mL (≈ 9.09 µM); MIC (Enterococcus faecalis [8]): 4 µg/mL (≈ 4.54 µM); MIC (Enterococcus faecalis [9]): 4 µg/mL (≈ 4.54 µM); MIC (Staphylococcus sp. [10]): 8 µg/mL (≈ 9.09 µM); MIC (Staphylococcus aureus [11]): 4 µg/mL (≈ 4.54 µM); Inhibitory activity [12]: inactive; Inhibitory activity [13]: inactive; Inhibitory activity [14]: inactive; MIC (Staphylococcus sp. [15]): 4 µg/mL (≈ 4.54 µM); MIC (Staphylococcus aureus [16]): 4 µg/mL (≈ 4.54 µM)
	COc1ccc(Cn2c(=O)ccn([C@@H]3OC([C@H](O)[C@H](NCCCNC(=O)[C@H](N)C(O)C(C)C)C(=O)OC(C)(C)C)[C@@H](O[Si](C)(C)C(C)(C)C)[C@H]3O[Si](C)(C)C(C)(C)C)c2=O)cc1 (stereo partly specified)	4 (≈ 4.4 µM)	> 128	> 128	> 128	4 (≈ 4.4 µM)	> 128	Inhibit	16 (≈ 17.6 µM)	8 (≈ 8.81 µM)	4 (≈ 4.4 µM)	4 (≈ 4.4 µM)	> 128	inactive	16 (≈ 17.6 µM)	> 128	4 (≈ 4.4 µM)	4 (≈ 4.4 µM)	> 128	> 128	MIC (Morganella morganii): > 128 µg/mL; Inhibitory activity [22]: Inhibit; Inhibitory activity [28]: inactive; Inhibitory activity [30]: inactive; MIC (Pseudomonas aeruginosa [37]): > 128 µg/mL; MIC (Enterococcus sp.): 128 µg/mL (≈ 141 µM); MIC (Escherichia coli [38]): > 128 µg/mL; MIC (Klebsiella pneumoniae): > 128 µg/mL; MIC (Staphylococcus aureus [39]): 4 µg/mL (≈ 4.4 µM)
Inhibit	COc1ccc(Cn2c(=O)ccn([C@@H]3OC([C@H](O)[C@H](NCCCNC(=O)[C@@H](C)N)C(=O)OC(C)(C)C)[C@@H](O[Si](C)(C)C(C)(C)C)[C@H]3O[Si](C)(C)C(C)(C)C)c2=O)cc1 (stereo partly specified)	4 (≈ 4.7 µM)	128 (≈ 151 µM)	128 (≈ 151 µM)	128 (≈ 151 µM)	8 (≈ 9.41 µM)	128 (≈ 151 µM)	Inhibit	4 (≈ 4.7 µM)	4 (≈ 4.7 µM)	8 (≈ 9.41 µM)	4 (≈ 4.7 µM)	128 (≈ 151 µM)	inactive	4 (≈ 4.7 µM)	128 (≈ 151 µM)	4 (≈ 4.7 µM)	8 (≈ 9.41 µM)	128 (≈ 151 µM)	64 (≈ 75.3 µM)	MIC (Serratia marcescens [40]): 128 µg/mL (≈ 151 µM); Inhibitory activity [28]: inactive; Inhibitory activity [30]: inactive; MIC (Pseudomonas aeruginosa [37]): 128 µg/mL (≈ 151 µM); MIC (Enterococcus sp.): 4 µg/mL (≈ 4.7 µM); MIC (Escherichia coli [38]): 128 µg/mL (≈ 151 µM); MIC (Klebsiella pneumoniae): 128 µg/mL (≈ 151 µM); MIC (Staphylococcus aureus [39]): 4 µg/mL (≈ 4.7 µM)
	COc1ccc(Cn2c(=O)ccn([C@@H]3OC([C@H](O)[C@H](NCCCNC(=O)[C@H](NC(=O)OCc4ccccc4)C(C)O)C(=O)OC(C)(C)C)[C@@H](O[Si](C)(C)C(C)(C)C)[C@H]3O[Si](C)(C)C(C)(C)C)c2=O)cc1 (stereo partly specified)																				MIC (Staphylococcus sp. [1]): > 128 µg/mL; MIC (Enterococcus faecalis [2]): > 128 µg/mL; MIC (Bacteria [3]): > 128 µg/mL; MIC (Candida albicans [6]): 128 µg/mL (≈ 126 µM); MIC (Staphylococcus aureus [7]): > 128 µg/mL; MIC (Enterococcus faecalis [8]): > 128 µg/mL; MIC (Enterococcus faecalis [9]): 128 µg/mL (≈ 126 µM); MIC (Staphylococcus sp. [10]): > 128 µg/mL; MIC (Staphylococcus aureus [11]): > 128 µg/mL; MIC (Staphylococcus sp. [15]): > 128 µg/mL; MIC (Staphylococcus aureus [16]): > 128 µg/mL

SMILES	Inhibitory activity [5]	MIC (Enterococcus faecalis [17]) [µg/mL]	MIC (Enterobacter cloacae) [µg/mL]	MIC (Candida albicans [18]) [µg/mL]	MIC (Pseudomonas aeruginosa [19]) [µg/mL]	MIC (Staphylococcus aureus [20]) [µg/mL]	MIC (Escherichia coli [21]) [µg/mL]	Inhibitory activity [23]	MIC (Staphylococcus aureus [24]) [µg/mL]	MIC (Enterococcus faecalis [25]) [µg/mL]	MIC (Staphylococcus sp. [26]) [µg/mL]	MIC (Staphylococcus sp. [26]; [43]) [µg/mL]	MIC (Escherichia coli [27]) [µg/mL]	Inhibitory activity [29]	MIC (Staphylococcus sp. [31]) [µg/mL]	MIC (Escherichia coli [32]) [µg/mL]	MIC (Staphylococcus sp. [33]) [µg/mL]	MIC (Enterococcus faecalis [34]) [µg/mL]	MIC (Serratia marcescens [35]) [µg/mL]	MIC (Bacteria [36]) [µg/mL]	further results
CC(C)C(O)[C@@H](N)C(=O)NCCCN[C@H](C(=O)OC(C)(C)C)[C@@H](O)C1O[C@@H](n2ccc(=O)[nH]c2=O)[C@H](O[Si](C)(C)C(C)(C)C)[C@@H]1O[Si](C)(C)C(C)(C)C (stereo partly specified)	Inhibit	2 (≈ 2.54 µM)	128 (≈ 162 µM)	32 (≈ 40.6 µM)	> 128	2 (≈ 2.54 µM)	> 128	Inhibit	1 (≈ 1.27 µM)	2 (≈ 2.54 µM)	2 (≈ 2.54 µM)	1 (≈ 1.27 µM)	32 (≈ 40.6 µM)	inactive	2 (≈ 2.54 µM)	128 (≈ 162 µM)	1 (≈ 1.27 µM)	2 (≈ 2.54 µM)	128 (≈ 162 µM)	> 128	MIC (Morganella morganii): 128 µg/mL (≈ 162 µM); Inhibitory activity [41]: Inhibit; MIC (Pseudomonas aeruginosa [37]): 128 µg/mL (≈ 162 µM); MIC (Enterococcus sp.): 2 µg/mL (≈ 2.54 µM); MIC (Escherichia coli [38]): > 128 µg/mL; Inhibitory activity [42]: Inhibit; MIC (Klebsiella pneumoniae): 128 µg/mL (≈ 162 µM); MIC (Staphylococcus aureus [39]): 1 µg/mL (≈ 1.27 µM)
